# Reference: ChEMBL document CHEMBL1142135, “Multidrug resistance conferred by novel DNA polymerase mutations in human cytomegalovirus isolates” (Antimicrob Agents Chemother, 2007)
# Columns and labels:
# Format in all cases: functional, organism-based
# Human betaherpesvirus 5 [1] = test: Antiviral activity against Human CMV T2241 in HFF cells by SEAP assay; conditions: Human betaherpesvirus 5, T2241, HFF
# Summary of the method: (§1)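 Cell-free stocks of AD169-derived recombinant viruses were inoculated at MOI 0.01 to 0.03 onto human foreskin fibroblasts. Cultures were grown without drug or with twofold increasing concentrations of GCV, FOS or CDV for 7 days. Supernatant SEAP activity was then measured. IC50 was derived by linear regression. Values are means and standard deviations of 7 to 23 replicate experiments.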
# Human betaherpesvirus 5 [2] = test: Antiviral activity against Human CMV T2211 in HFF cells by SEAP assay; conditions: Human betaherpesvirus 5, T2211, HFF; summary of the method: as §1
# Human betaherpesvirus 5 [3] = test: Antiviral activity against Human CMV T2233 in HFF cells by SEAP assay; conditions: Human betaherpesvirus 5, T2233, HFF; summary of the method: as §1
# Human betaherpesvirus 5 [4] = test: Antiviral activity against Human CMV T2293 in HFF cells by SEAP assay; conditions: Human betaherpesvirus 5, T2293, HFF; summary of the method: as §1
# Human betaherpesvirus 5 [5] = test: Antiviral activity against Human CMV T2291 in HFF cells by SEAP assay; conditions: Human betaherpesvirus 5, T2291, HFF; summary of the method: as §1
# Human betaherpesvirus 5 [6] = test: Antiviral activity against Human CMV T2311 in HFF cells by SEAP assay; conditions: Human betaherpesvirus 5, T2311, HFF; summary of the method: as §1
# Human betaherpesvirus 5 [7] = test: Antiviral activity against Human CMV AD169 in HFF cells by PRA; conditions: Human betaherpesvirus 5, AD169, HFF
# Human betaherpesvirus 5 [8] = test: Antiviral activity against Human CMV T2293 in HFF cells by PRA; conditions: Human betaherpesvirus 5, T2293, HFF
# Human betaherpesvirus 5 [9] = test: Antiviral activity against Human CMV T2291 in HFF cells by PRA; conditions: Human betaherpesvirus 5, T2291, HFF
# Human betaherpesvirus 5 [10] = test: Antiviral activity against Human CMV T2311 in HFF cells by PRA; conditions: Human betaherpesvirus 5, T2311, HFF
# Human betaherpesvirus 5 [11] = test: Antiviral activity against Human CMV Towne in MRC5 cells by PRA; conditions: Human betaherpesvirus 5, Towne
# Summary of the method: (§2)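 Plaque reduction in human lung MRC-5 fibroblasts, 80 to 100% confluent, infected with 50 PFU cell-free virus. Plates centrifuged 600 × g for 30 min, then 1 h at 37°C, 5% CO2. Inoculum removed; grown in duplicate with 0.625–160 μM GCV, 6.25–1,600 μM FOS or 0.0625–16 μM CDV in 0.8% carboxymethyl cellulose medium. Plaques counted at 7 days for IC50. Repeated 8–11 times; mean and SD.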
# Human betaherpesvirus 5 [12] = test: Antiviral activity against Human CMV T2296 in MRC5 cells by PRA; conditions: Human betaherpesvirus 5, T2296, MRC5; summary of the method: as §2
# Human betaherpesvirus 5 [13] = test: Antiviral activity against Human CMV T2287 in MRC5 cells by PRA; conditions: Human betaherpesvirus 5, T2287, MRC5; summary of the method: as §2
SMILES,IC50 (Human betaherpesvirus 5 [1]) [µM],IC50 (Human betaherpesvirus 5 [2]) [µM],IC50 (Human betaherpesvirus 5 [3]) [µM],IC50 (Human betaherpesvirus 5 [4]) [µM],IC50 (Human betaherpesvirus 5 [5]) [µM],IC50 (Human betaherpesvirus 5 [6]) [µM],IC50 (Human betaherpesvirus 5 [7]) [µM],IC50 (Human betaherpesvirus 5 [8]) [µM],IC50 (Human betaherpesvirus 5 [9]) [µM],IC50 (Human betaherpesvirus 5 [10]) [µM],IC50 (Human betaherpesvirus 5 [11]) [µM],IC50 (Human betaherpesvirus 5 [12]) [µM],IC50 (Human betaherpesvirus 5 [13]) [µM]
O=C(O)P(=O)(O)O [FOSCARNET],42,41,45,32,274,308,78,122,431,732,62.8,63.4,486
Nc1nc2c(ncn2COC(CO)CO)c(=O)[nH]1 [GANCICLOVIR],1.4,,1.4,5.6,7.1,30.2,1.9,10,4.1,12.4,4.9,5.4,30.1
Nc1ccn(C[C@@H](CO)OCP(=O)(O)O)c(=O)n1 [CIDOFOVIR],0.3,0.2,0.3,5.2,0.7,4.7,0.9,4.9,3.3,8.9,0.3,0.6,1.8
